One test concerns HT-29. Description: Cytotoxicity against human HT-29 cells by MTT assay. Format: functional, cell-based.
The test system of a further test is DLD-1. Description: Cytotoxicity against human DLD1 cells by MTT assay. Format: functional, cell-based.
In test [1] the test system is HL-60. Description: Inhibition of okadaic acid-induced TNFalpha production in human HL60 cells at 30 uM after 16 hrs by ELISA relative to control. In kind it is functional. Conditions: HL-60, 16 h, values are per cent of control. In a few lines:
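HL-60 cells in RPMI 1640 with 10% fetal bovine serum, 2 mM L-glutamine and penicillin/streptomycin, 37 °C, 5% CO2. Exponential cells (5×10^5 cells/mL) given 50 nM okadaic acid plus compound (30 µM) for 16 h. Cell number and morphology checked microscopically. Supernatant TNF-α measured by human TNF-α ELISA, expressed as % of okadaic acid-only treatment (100%). At least three experiments, triplicate means.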

For test [2], the system named is HL-60. The experiment in a line: Enhancement of 12-O-tetradecanoylphorbol-13-acetate-induced TNFalpha production in human HL60 cell at 30 uM after 16 hrs by ELISA relative to control. Format: functional. In short, it runs like this:
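HL-60 cells in RPMI 1640 with 10% fetal bovine serum, 2 mM L-glutamine and penicillin/streptomycin, 37 °C, 5% CO2. Exponential cells (5×10^5 cells/mL) co-treated with 10 nM TPA plus compound (30 µM) for 16 h. Cell number and morphology checked microscopically. Supernatant TNF-α measured by human TNF-α ELISA, expressed as % of TPA-only treatment (100%). At least three experiments, triplicate means.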

A further test has as its system ST486. The experiment in a line: Cytotoxicity against human ST486 cells by MTT assay. Format: functional, cell-based.
The subject of test [3] is HL-60. The experiment in a line: Cytotoxicity against human HL60 cells by MTT assay. Format: functional, cell-based.
The subject of the next test is HUVEC. Description: Cytotoxicity against HUVEC by MTT assay. To be noted: Homo sapiens. Format: cell-based.

The structures appear in SMILES notation. Some results are limits rather than exact numbers.

For `CN(C)CCN1C(=O)CCC(N2C(=O)c3ccccc3C2=O)C1=O` (stereo unspecified), the IC50 in the test on HT-29, with DLD-1, in the test with ST486, in the test on HL-60 [3] and in the test on HUVEC was more than 50 µM each time. The compound further registered a response, % of control at 30 µM in the test on HL-60 [1] of 93%. The Activity in the test with HL-60 [2] is 125%.

Regarding `CN(C)CCN1C(=O)CCC(n2c(=O)c3cc4c(=O)n(C5CCC(=O)N(CCN(C)C)C5=O)c(=O)c4cc3c2=O)C1=O` (stereo unspecified), the IC50 in the test on HT-29, with DLD-1, in the test on ST486, with HL-60 [3] and with HUVEC was more than 50 µM each time. The response, % of control at 30 µM in the test with HL-60 [1] is 77%. Further, in the test with HL-60 [2], the Activity is 138%.

Take `CN(CCN1C(=O)CCC(N2C(=O)c3ccccc3C2=O)C1=O)CCN1C(=O)CCC(N2C(=O)c3ccccc3C2=O)C1=O` (stereo unspecified): the IC50 in the test with HT-29, in the test with DLD-1, in the test with ST486, with HL-60 [3] and with HUVEC was more than 50 µM in each case. The compound further returned a response, % of control at 30 µM in the test on HL-60 [1] of 99%. The Activity with HL-60 [2] was determined as 159%.

With `O=C1CCC(N2C(=O)c3cccc4cc([N+](=O)[O-])cc(c34)C2=O)C(=O)N1` (stereo unspecified), the IC50 with HT-29, in the test with DLD-1, in the test with ST486, with HL-60 [3] and in the test on HUVEC was more than 50 µM in each case. Further, in the test on HL-60 [1], the response, % of control at 30 µM is 47%. Also, in the test on HL-60 [2], the Activity turned out to be 248%.

With `CN(C)CCN1C(=O)CCC(N2C(=O)c3cccc4cccc(c34)C2=O)C1=O` (stereo unspecified), the IC50 in the test with HT-29, in the test with DLD-1, in the test on ST486, with HL-60 [3] and in the test with HUVEC was more than 50 µM in each case. The compound further had a response, % of control at 30 µM with HL-60 [1] of 91%. In the test with HL-60 [2], the Activity stood at 107%.

In the case of `CN(C)CCN1C(=O)CCC(N2C(=O)c3cccc4cc([N+](=O)[O-])cc(c34)C2=O)C1=O` (stereo unspecified), the IC50 in the test with HT-29, in the test on DLD-1, in the test with ST486, in the test on HL-60 [3] and with HUVEC was more than 50 µM each time. This compound also registered a response, % of control at 30 µM in the test with HL-60 [1] of 48%. Moreover, the Activity with HL-60 [2] is 124%.

For the compound `Nc1cc2c3c(cccc3c1)C(=O)N(C1CCC(=O)NC1=O)C2=O` (stereo unspecified), the IC50 in the test on HT-29, in the test with DLD-1, in the test with ST486, with HL-60 [3] and with HUVEC was more than 50 µM each time. Also, the response, % of control at 30 µM in the test on HL-60 [1] was found to be 46%. Further, the Activity in the test with HL-60 [2] turned out to be 138%.

Consider `NC(=O)CCC(C(=O)O)N1C(=O)c2cc3ccccc3cc2C1=O` (stereo unspecified), for which the IC50 with HT-29, with DLD-1, with ST486, in the test on HL-60 [3] and in the test on HUVEC was more than 50 µM each time. In the test with HL-60 [1], this compound registered a response, % of control at 30 µM of 60%. The Activity with HL-60 [2] turned out to be 258%.

For `NC(=O)CCC(C(=O)O)N1C(=O)c2ccc3ccccc3c2C1=O` (stereo unspecified), the IC50 in the test with HT-29, in the test with DLD-1, with ST486, in the test on HL-60 [3] and in the test on HUVEC was more than 50 µM each time. Further, the response, % of control at 30 µM in the test on HL-60 [1] was found to be 111%. Further, the Activity with HL-60 [2] amounted to 146%.

As for `CN(C)CCN1C(=O)CCC(N2C(=O)c3cccc4cc(N)cc(c34)C2=O)C1=O` (stereo unspecified), the IC50 in the test with HT-29, in the test with DLD-1, with ST486, in the test with HL-60 [3] and in the test with HUVEC was more than 50 µM throughout. For the same compound, the response, % of control at 30 µM in the test with HL-60 [1] was found to be 47%. For the same compound, the Activity with HL-60 [2] was 132%.

For `CN(C)CCN1C(=O)CCC(N2C(=O)c3cc4ccccc4cc3C2=O)C1=O` (stereo unspecified), the IC50 in the test on HT-29, with DLD-1, with ST486, with HL-60 [3] and in the test on HUVEC was more than 50 µM throughout. In the test with HL-60 [1], this compound displayed a response, % of control at 30 µM of 50%. The Activity in the test on HL-60 [2] worked out at 149%.

Take `CN(C)CCN1C(=O)CCC(N2C(=O)c3ccc4ccccc4c3C2=O)C1=O` (stereo unspecified): the IC50 in the test with HT-29, in the test on DLD-1, in the test on ST486, in the test on HL-60 [3] and in the test on HUVEC was more than 50 µM throughout. In the test with HL-60 [1], this compound registered a response, % of control at 30 µM of 59%. For the same compound, in the test with HL-60 [2], the Activity is 105%.

Consider `O=C1CCC(N2C(=O)c3cc4ccccc4cc3C2=O)C(=O)N1` (stereo unspecified), for which the IC50 in the test on HT-29, in the test on DLD-1, in the test on ST486, with HL-60 [3] and with HUVEC was more than 50 µM throughout. The compound also registered a response, % of control at 30 µM in the test on HL-60 [1] of 138%. For the same compound, the Activity in the test on HL-60 [2] came out at 166%.

As for `O=C1CCC(N2C(=O)c3ccc4ccccc4c3C2=O)C(=O)N1` (stereo unspecified), the IC50 in the test on HT-29, in the test with DLD-1, in the test on ST486, with HL-60 [3] and with HUVEC was more than 50 µM each time. Also, in the test on HL-60 [1], the response, % of control at 30 µM stood at 78%. The Activity in the test on HL-60 [2] was determined as 161%.

On to `O=C1CCC(N2C(=O)C(c3ccccc3)=C(c3ccccc3)C2=O)C(=O)N1` (stereo unspecified), for which the IC50 in the test with HT-29, in the test on DLD-1, in the test on ST486, in the test with HL-60 [3] and in the test on HUVEC was more than 50 µM throughout. In addition, the response, % of control at 30 µM in the test on HL-60 [1] stood at 47%. Moreover, the Activity in the test on HL-60 [2] was 147%.

In the case of `NC(=O)CCC(C(=O)O)N1C(=O)C(c2ccccc2)=C(c2ccccc2)C1=O` (stereo unspecified), the IC50 with HT-29, with DLD-1, in the test on ST486, in the test with HL-60 [3] and in the test on HUVEC was more than 50 µM throughout. The same compound had a response, % of control at 30 µM in the test with HL-60 [1] of 66%. Further, the Activity with HL-60 [2] was 146%.

As to `O=C1CCC(n2c(=O)c3cc4c(=O)n(C5CCC(=O)NC5=O)c(=O)c4cc3c2=O)C(=O)N1` (stereo unspecified), the IC50 with HT-29, in the test on DLD-1, in the test with ST486, in the test with HL-60 [3] and in the test on HUVEC was more than 50 µM throughout. In the test on HL-60 [1], this compound displayed a response, % of control at 30 µM of 34%. For the same compound, the Activity with HL-60 [2] worked out at 294%.

Take `CN(C)CCN1C(=O)CCC(N2C(=O)C(c3ccccc3)=C(c3ccccc3)C2=O)C1=O` (stereo unspecified): the IC50 with HT-29, in the test with DLD-1, in the test with ST486, with HL-60 [3] and with HUVEC was more than 50 µM throughout. The same compound yielded a response, % of control at 30 µM in the test on HL-60 [1] of 6%. In the test with HL-60 [2], the Activity was 672%.

Regarding `NC(=O)CCC(C(=O)O)N1C(=O)c2cccc3cccc(c23)C1=O` (stereo unspecified), the half-maximal inhibitory concentration (IC50) with HT-29, with DLD-1, in the test on ST486, in the test on HL-60 [3] and with HUVEC was more than 50 µM throughout. This compound yielded a response, % of control at 30 µM in the test on HL-60 [1] of 55%. Also, the Activity in the test with HL-60 [2] stood at 116%.

In the case of `NC(=O)CCC(C(=O)O)N1C(=O)c2cccc3cc([N+](=O)[O-])cc(c23)C1=O` (stereo unspecified), the IC50 with HT-29, in the test with DLD-1, in the test with ST486, with HL-60 [3] and with HUVEC was more than 50 µM throughout. The response, % of control at 30 µM with HL-60 [1] amounted to 51%. The Activity with HL-60 [2] worked out at 86%.

Regarding `NC(=O)CCC(C(=O)O)N1C(=O)c2cccc3cc(N)cc(c23)C1=O` (stereo unspecified), the IC50 in the test with HT-29, in the test on DLD-1, in the test on ST486, in the test with HL-60 [3] and in the test on HUVEC was more than 50 µM each time. This compound registered a response, % of control at 30 µM in the test on HL-60 [1] of 49%. Besides, the Activity with HL-60 [2] was 140%.

As for `O=C1CCC(N2C(=O)c3cccc4cccc(c34)C2=O)C(=O)N1` (stereo unspecified), the IC50 in the test on HT-29, in the test on DLD-1, in the test with ST486, in the test with HL-60 [3] and in the test on HUVEC was more than 50 µM each time. Also, the response, % of control at 30 µM in the test on HL-60 [1] came to 49%. Also, the Activity in the test on HL-60 [2] worked out at 158%.

For `O=C1CCC(N2C(=O)c3ccccc3C2=O)C(=O)N1` (stereo unspecified) [THALIDOMIDE], the half-inhibitory concentration (IC50) in the test with HT-29, with DLD-1, in the test with ST486, with HL-60 [3] and in the test with HUVEC was more than 50 µM in each case. This compound came in with a response, % of control at 30 µM with HL-60 [1] of 53%. Further, the Activity in the test with HL-60 [2] came out at 164%.

The record behind these values is ChEMBL document CHEMBL1153763, “Discovering a new analogue of thalidomide which may be used as a potent modulator of TNF-alpha production” (Eur J Med Chem, 2009).
